Measurements reported in PMC5800424 (Molecular carcinogenesis, 2016).

Legend:
BxPC-3 = experiment: MTT proliferation assay, BxPC-3 cells; type: cell-based; conditions: Homo sapiens, BXPC-3, 24 h; for IC20: read-out: Approx. IC20; for IC50: read-out: Approx. IC50
How it was run: (§1)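 Cells were seeded at 4 × 10^3/well in 96-well plates and dosed 24 h later with graded concentrations of test compound for 24 h, with DMSO solvent control. Proliferation was read by modified MTT assay and approximate IC20/IC50 reported; triplicates, three independent experiments. Culture media, all at 37°C/5% CO2, were: BxPC-3 and Capan-2 RPMI/10% FBS; MIA PaCa-2 high-glucose DMEM/10% FBS/5% horse serum; PANC-1 DMEM/10% FBS; HPNE HPNE base medium/5% FBS/EGF.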

MIA PaCa-2 = experiment: MTT proliferation assay, MIA PaCa-2 cells; type: cell-based; conditions: Homo sapiens, MIA PaCa-2, 24 h; for IC20: read-out: Approx. IC20; for IC50: read-out: Approx. IC50
How it was run: as §1

PANC-1 = experiment: MTT proliferation assay, PANC-1 cells; type: cell-based; conditions: Homo sapiens, PANC-1, 24 h; for IC20: read-out: Approx. IC20; for IC50: read-out: Approx. IC50
How it was run: as §1

Capan-2 [1] = experiment: MTT proliferation assay, Capan-2 cells; type: cell-based; conditions: Homo sapiens, Capan-2, 24 h; for IC20: read-out: Approx. IC20; for IC50: read-out: Approx. IC50
How it was run: as §1

HPNE = experiment: MTT proliferation assay, HPNE cells; type: cell-based; conditions: Homo sapiens, 24 h; for IC20: read-out: Approx. IC20; for IC50: read-out: Approx. IC50
How it was run: as §1

p105 = experiment: Immunoblot analysis of p105; type: cell-based, human; conditions: MIA PaCa-2; 24h; GEM 0.5 μM alone or with Nx 20 μg/mL
How it was run: (§2)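 MIA PaCa-2 cells were exposed for 24 h to medium alone, test extract (20 μg/mL), nucleoside drug (0.5 μM), or both. They were lysed in 2x SDS buffer with protease and phosphatase inhibitors, run on 10% SDS-PAGE and transferred to nitrocellulose. Blocking was 1 h at RT in 5% milk or 5% BSA/TBST, primary antibody 2 h at RT, then HRP secondary 1 h. Detection was ECL; blots are representative of three independent experiments.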

phospho-p65 (pp65) = experiment: Immunoblot analysis of pp65; type: cell-based, human; conditions: MIA PaCa-2; 24h; GEM 0.5 μM alone or with Nx 20 μg/mL
Capan-2 [2] = experiment: Annexin V apoptosis assay, Capan-2; type: cell-based, human; conditions: 24h, Nx 50 μg/mL, GEM 0.5 μM, alone or in combination
[3] = system: GEM-resistant Capan-2 (GRC) cells; experiment: Proliferation assay, GEM-resistant Capan-2; type: cell-based, human; conditions: 24h
How it was run: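 The resistant Capan-2 line was derived by stepwise nucleoside drug exposure: 5 μM for 4 days, 5 μM for 1 week, 7.5 μM for 1 week, each followed by drug-free recovery, then 10 μM for 4 months. It was kept in RPMI/10% FBS plus drug. Resistant and parental cells were treated with graded doses for 24 h, and proliferation was read by MTT; triplicates, three independent experiments.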

[4] = system: GEM-resistant BxPC-3 (GRB) cells; experiment: Proliferation assay, GEM-resistant BxPC-3; type: cell-based, human; conditions: 24h
p50 = experiment: Immunoblot analysis of p50; type: cell-based, human; conditions: MIA PaCa-2; 24h; GEM 0.5 μM alone or with Nx 20 μg/mL
How it was run: as §2

`CCCCC[N+]12CCc3cc4c(cc3C1Cc1ccc(OC)c(OC)c1C2)OCO4.[Cl-]` (centres unmarked) [Ber 2-4, 9,10-dimethoxy-7-pentyl-5,6,7,8,13,13a-hexahydro-[1,3]dioxolo[4,5-g]isoquinolino[3,2-a]isoquinolin-7-ium chloride] showed an IC20 (BxPC-3) of about 5 µg/mL, an IC50 (BxPC-3) of about 25 µg/mL and an IC20 (MIA PaCa-2) of about 10 µg/mL. The IC50 (MIA PaCa-2) was about 30 µg/mL, the IC20 (PANC-1) was about 1 µg/mL and the IC50 (PANC-1) was about 5 µg/mL. For the same compound, the IC20 (Capan-2 [1]) was about 5 µg/mL, the IC50 (Capan-2 [1]) was about 75 µg/mL and the IC20 (HPNE) was about 25 µg/mL. The IC50 (HPNE) was about 75 µg/mL.
Compound `COc1ccc2cc3[n+](cc2c1OC)CCc1cc2c(cc1-3)OCO2` [Berberine] has an IC20 (BxPC-3) of about 5 µg/mL, an IC50 (BxPC-3) of about 25 µg/mL and an IC20 (MIA PaCa-2) of about 5 µg/mL. For the same compound, the IC50 (MIA PaCa-2) was about 25 µg/mL, the IC20 (PANC-1) was about 2.5 µg/mL and the IC50 (PANC-1) was about 50 µg/mL. For the same compound, the IC20 (Capan-2 [1]) was about 5 µg/mL, the IC50 (Capan-2 [1]) was about 75 µg/mL and the IC20 (HPNE) was about 5 µg/mL. It also gave an IC50 (HPNE) of about 75 µg/mL.
In the case of `COc1ccc2c(c1OC)C[N+]1(Cc3ccc(Br)cc3)CCc3cc4c(cc3C1C2)OCO4.[Br-]` (centres unmarked) [Ber 2-8, 7-(4-bromobenzyl)-9,10-dimethoxy-5,6,7,8,13,13a-hexahydro-[1,3]dioxolo[4,5-g]isoquinolino[3,2-a]isoquinolin-7-ium bromide], the IC20 (MIA PaCa-2) is reported as about 5 µg/mL, the IC50 (MIA PaCa-2) is reported as about 20 µg/mL and the IC20 (PANC-1) is reported as about 5 µg/mL. It also gave an IC50 (PANC-1) of about 50 µg/mL, an IC20 (HPNE) of about 25 µg/mL and an IC50 (HPNE) of about 50 µg/mL.
With `Nc1ccn([C@@H]2O[C@H](CO)[C@@H](O)C2(F)F)c(=O)n1` [GEM, gemcitabine] the “levels of p105” value (p105) was “induced”, the “levels of pp65” value (phospho-p65 (pp65)) was “induced” and the “apoptosis induction (Annexin V)” value (Capan-2 [2]) was “did not observe Annexin positive cells”. For the same compound, the “proliferation of GRC cells compared to WT parental Capan-2” value [3] was “significantly higher level of tolerance”, the “proliferation of GRB cells compared to WT parental BxPC-3” value [4] was “significantly higher level of tolerance” and the “levels of p50” value (p50) was “induced”.
